Among the data in ChEMBL document CHEMBL1129664, “Neuroactive polyamine wasp toxins: nuclear magnetic resonance spectroscopic analysis of the protolytic properties of philanthotoxin-343” (J Med Chem, 1996) are pKa values, retold here.

Data set [1] can be described thus: Macroscopic pKa value at 27 C, ionic strength 0.1 M. Type of data set: physicochemical.
Data set [2] in a line: Macroscopic pKa value at 25 C, ionic strength 1 M. The data set is classed as physicochemical. The method in brief:
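13C and 1H NMR titration in D2O, following chemical shifts against pD at 25 °C, ionic strength 1 M, with a 22 mM solution for the shift data. Carbons of the polyamine chain were assigned from shift data and total ionization shifts. Proton shifts were too small for quantitative analysis, so 1H titration curves were used only qualitatively.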

Data set [3] in a line: Macroscopic pKa value at 25 C, ionic strength 0.1 M. The data set is classed as physicochemical.

With `NCCCCNCCCNCCCN`, the pKa in data set [1] (read-out: pK1) stood at 7.59; in data set [1] (read-out: pK2) it was 9.24; in data set [1] (read-out: pK3), 10.5; in data set [1] (read-out: pK4), 11.1.
On to `CCCC(=O)NC(Cc1ccc(O)cc1)C(=O)NCCCNCCCCNCCCN` (stereo unspecified), for which the pKa came to 8.5 in data set [2] (read-out: pK1), 9.5 in data set [2] (read-out: pK2), 10.4 in data set [2] (read-out: pK3) and 11.4 in data set [2] (read-out: pK4).
Turning to `NCCCCNCCCN` [SPERMIDINE], the pKa in data set [3] (read-out: pK1) stood at 8.15; in data set [3] (read-out: pK2) it was 9.74; in data set [3] (read-out: pK3), 10.2; in data set [2] (read-out: pK1), 8.93; in data set [2] (read-out: pK2) it was 10.3; in data set [2] (read-out: pK3), 10.9.
On to `NCCCNCCCCNCCCN` [SPERMINE], for which the pKa in data set [3] (read-out: pK1) is 7.91; in data set [3] (read-out: pK2), 8.68; in data set [3] (read-out: pK3), 10.2; in data set [2] (read-out: pK1), 8.69; in data set [2] (read-out: pK2), 9.31; in data set [2] (read-out: pK3), 10.7. Also, the values for the pKa (in data set [2] (read-out: pK4); in the data set “physchem”) were 10.8 and 10.6, respectively.
As to `NCCCNCCCNCCCN` [THERMINE], the pKa in data set [1] (read-out: pK1) was 7.36; in data set [1] (read-out: pK2), 8.81; in data set [1] (read-out: pK3), 10.1; in data set [1] (read-out: pK4), 10.8.
